Assay outcomes as filed in PubChem.
In the library only some 2.9% were active in any assay of this set; here they are far more common.
NALP1 yeast inh = NALP1 inflammasome inhibitors in reconstituted yeast, colorimetric, S. cerevisiae, triplicate retest | S. cerevisiae NALP1/ASC/caspase-1 growth, X-gal OD620, 72 h | inhibition, % at 10 µM | 280,000 tested, 0.61% active | AID 2071, 2009; in the data active = inhibition mostly above about 24%, no sharp cut-off; inactive = mostly below about 32%
IMP-1 inhibitor = IMP-1 metallo-beta-lactamase inhibitors, primary screen, biochemical, epi-absorbance readout, Pseudomonas aeruginosa enzyme; metallo-beta-lactamase IMP-1 (Pseudomonas aeruginosa); inhibition, % at 5.6 µM; AID 1556, 2009; 290,000 tested, 0.45% active; purified IMP-1, nitrocefin hydrolysis, epi-absorbance fluorescence;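 active = inhibition above the mean plus 3 SD of all compounds in the same screening run, cut at about 4.5% in these data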;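 note: 0% = IMP-1 with DMSO and 100% = DMSO wells lacking enzyme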
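Assay system: purified IMP-1; Quantity: IMP-1 0.2 nM before substrate addition; Medium: HEPES buffer pH 7.1 with ZnSO4 and Brij 35; Incubation: 15 min enzyme–compound preincubation, then 25 min nitrocefin reaction, 25 °C; Signal: fluorescence quenching readout, ex 480/em 530 nm; Controls: DMSO with and without IMP-1; Repeats: singlicate testing.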
SUMO Mot1 rescue = yeast Mot1-301 growth rescue at high temperature, primary screen, SUMOylation pathway inhibitor project, S. cerevisiae, ATP luminescence, 38.5C; S. cerevisiae Mot1-301 growth rescue; percent above DMSO median, 100 means doubled; growth rescue, % at 18.8 µM; 320,000 tested, 1% active;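 active = every valid replicate shows activation above 250% relative to neutral control wells; inactive = the rest, any valid replicate at or below 250%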;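 note: OY570 slx delta 5 strain wells were the positive control but not used for scaling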
FID counter = compounds displacing fluorescent DNA intercalator, primary screen, artefact control for HCV NS3 helicase inhibitor project, biochemical, FID fluorescence; DNA fluorescent intercalator displacement; inhibition, % at 7.9 µM; 290,000 tested, 0.17% active; in the data active = inhibition above about 37%;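 note: 0% = vehicle and 100% = reference compound; higher means more ethidium bromide displaced from hairpin DNA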
SUMO HTRF inh = inhibitors of in vitro SUMOylation cascade, primary screen, biochemical, HTRF, uHTS. HTRF SUMOylation assay, SAE1/SAE2 + UBC9. 290,000 tested, 0.36% active. inhibition, % at 35 µM. SUMO-conjugating enzyme UBC9 (Homo sapiens), P63279. AID 2006, 2009; in the data active = inhibition above about 50%, passing the limit was not always enough
Target sequence (P63279 whole entry, looked up): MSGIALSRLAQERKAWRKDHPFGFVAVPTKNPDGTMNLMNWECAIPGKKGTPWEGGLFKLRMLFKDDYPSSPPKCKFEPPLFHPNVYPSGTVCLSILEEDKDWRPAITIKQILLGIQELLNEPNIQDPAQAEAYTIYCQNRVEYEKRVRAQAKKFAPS
VIM-2 inh = VIM-2 metallo-beta-lactamase inhibitors, primary screen, biochemical, epi-absorbance readout, Pseudomonas aeruginosa enzyme. purified VIM-2, nitrocefin hydrolysis, epi-absorbance fluorescence. inhibition, % at 5.6 µM. 290,000 tested, 0.89% active;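 active = inhibition above the mean of all tested compounds plus 3 SD, cutoff set per screening run, cut at about 7.5% in these data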;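 note: red hydrolysis product quenches plate fluorescence so inhibitors raise well fluorescence; 0% = enzyme with DMSO and 100% = DMSO without enzyme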
An asterisk follows results filed as active; . = no result given.

SMILES	NALP1 yeast inh	IMP-1 inhibitor	SUMO Mot1 rescue	FID counter	SUMO HTRF inh	VIM-2 inh
COc1cc2c(cc1OC)C(c1ccc(-c3ccc(Cl)cc3Cl)o1)=NCC2	20.3	-0.1	43.4	8.5	-24.1	3.4
CCC(C)Nc1nc(-c2ccccn2)nc2ccccc12 (stereo not drawn)	7.2	3.4	-1.5	-1.5	-100.7	8.2*
O/N=C/c1ccc(-c2ccccc2OC(F)(F)F)o1	35.5*	-0.8	-4.1	-3.5	5.9	0.6
C#CCOCCOCCOCCNc1nc(N2CCN(C(=O)[C@H](Cc3cc4ccccc4[nH]3)n3cc([C@@H](N)C(C)CC)nn3)CC2)nc(N2CCN(C(=O)[C@H](Cc3cc4ccccc4[nH]3)n3cc([C@@H](N)CC(C)C)nn3)CC2)n1 (stereo partly drawn)	14.3	-0.1	1.6	40.8*	-14.1	-3.7
Cc1ncc(CO)c(/C=N/NC(=O)c2ccc(Br)cc2)c1O	-3.3	-2.1	0.0	1.2	26.1	-3.7
CCN1CCN(C(=O)C2=C(C(=O)O)CCCC2)CC1	16.7	12.7*	8.5	-5.9	15.9	6.0
COc1ccccc1-c1nc2ccc(Cl)cc2c(=O)n1O	-13.5	-3.2	4.9	-4.2	17.3	-3.2
Cc1ccccc1NC(=O)CCN1CCN(Cc2ccccc2)CC1	23.0	-3.0	-7.8	0.1	14.2	-3.0
CCN1CCN(C(=S)Nc2ccc3nc(N4CCN(CC)CC4)cc(C)c3c2)CC1	26.1	-1.4	-2.1	46.4*	8.7	3.0
CCCNc1c(NS(=O)(=O)c2c(F)c(F)c(F)c(F)c2F)c(=O)oc2ccccc12	-0.8	-1.5	-16.2	-12.1	8.5	-3.3
CC(C)N1CC=C2C(C#N)=C(N)C(C#N)(C#N)C(c3ccccc3)C2C1 (stereo not drawn)	16.0	0.1	6.2	-2.9	23.6	-0.4
Cc1nc2c(sc(=S)n2Cc2ccco2)c(=O)n1CC(=O)Nc1ccccc1F	4.7	6.0*	-5.4	-16.3	23.7	-1.6
O=C(Nc1ccc(Cl)c(Cl)c1)Oc1ccc(NC(=O)c2ccco2)cc1	99.7*	-5.3	-8.6	3.9	1.2	-3.2
CCc1nc2ccccc2n(CC)c1=O	-6.3	1.7	-5.8	-2.7	22.2	-3.6
CCOc1ccccc1N1CN(CC)CNC1=S	4.0	-0.3	355.1*	0.6	-0.6	0.8
Cc1cc(C(=O)NNc2ccc(F)cc2F)no1	.	-3.4	538.3*	-2.9	2.0	-1.0
Cc1c(CC(=O)O)c(=O)oc2c(C)c(OCc3ccccc3)ccc12	20.5	-1.0	-8.2	-29.4	16.5	-0.1
CN1CCN(S(=O)(=O)c2ccc(NC(=O)c3cccs3)cc2)CC1	11.6	-2.1	129.3	4.3	12.6	0.1
C/C(=C\C=C\c1ccccc1)C(=O)c1c(C)cc(C)[nH]c1=O	16.2	-2.1	6.0	-25.5	17.0	-3.2
CCOc1ccc(OCCCC(=O)N2CCN(S(=O)(=O)c3ccc(Cl)cc3)CC2)cc1	.	.	6.3	.	.	.
CC(C)Cn1c(-c2ccc(Cl)cc2)cnc1SCC(=O)N1CCOCC1	6.6	-0.1	306.2*	-36.1	-1.1	1.4
O=C(CSc1ncn[nH]1)Nc1ccc(S(=O)(=O)N2CCCC2)cc1	-1.3	-4.1	1.3	-7.3	5.5	-3.6
O=C(Nc1cccnc1)c1ccccc1O	-24.9	-3.0	7.6	-8.2	-3.0	-0.9
Cc1c(/C(O)=C2/C(=O)C(=O)N(CCN3CCOCC3)C2c2cccnc2)cnn1-c1ccccc1 (stereo not drawn)	-3.3	1.2	446.8*	-9.8	14.9	-2.6
O=C(COC(=O)c1cnccn1)c1ccc(-c2ccccc2)cc1	.	.	44.9	.	.	.
c1cc(Nc2cccc3nccnc23)c2nccnc2c1	14.6	-2.0	7.2	2.1	3.7	8.6*
Cc1ccccc1-c1nc2ccccc2c(=O)n1C1CCS(=O)(=O)C1 (stereo not drawn)	33.9	-3.7	-6.3	-4.4	-31.8	-3.7
CCN1CCN(C(=S)Nc2ccc(Cl)c(Cl)c2)CC1	50.8*	-1.1	4.2	0.3	6.3	-2.1
S=C(NCc1ccccc1)NC1CCSc2ccccc21 (stereo not drawn)	27.0*	-1.7	84.0	-20.9	-3.2	-3.9
CCOC(=O)c1cnc(-n2nc(C)cc2C)nc1NC	17.8	-3.8	-6.9	-0.8	23.3	8.1*
